Legend:
Settings in all cases: stereoisomer not certain
OR51L1 (Homo sapiens) = target: T1, OR51L1 (Homo sapiens) (UniProt Q8NGJ5)
T1 sequence (whole entry): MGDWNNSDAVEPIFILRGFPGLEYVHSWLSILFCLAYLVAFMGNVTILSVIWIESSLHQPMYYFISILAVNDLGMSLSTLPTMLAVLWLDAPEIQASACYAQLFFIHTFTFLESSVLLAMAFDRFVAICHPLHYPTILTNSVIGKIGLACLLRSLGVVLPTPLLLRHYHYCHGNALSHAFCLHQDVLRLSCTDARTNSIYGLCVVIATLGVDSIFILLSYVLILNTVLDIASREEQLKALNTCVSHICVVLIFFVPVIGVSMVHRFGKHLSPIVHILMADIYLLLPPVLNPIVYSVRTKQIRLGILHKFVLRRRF
Summary of the method: (§1)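 Each receptor–molecule pair is labelled responsive or non-responsive (inactive) according to whether the original authors judged the measured signal statistically different from baseline. The data were taken from the main text and supplementary material of published papers and checked for typos and inconsistencies. Assay methods differed by source, with transient luciferase assays in mammalian cell lines being common.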

OR51I2 (Homo sapiens) = target: T2, OR51I2 (Homo sapiens) (UniProt Q9H344)
T2 sequence (whole entry): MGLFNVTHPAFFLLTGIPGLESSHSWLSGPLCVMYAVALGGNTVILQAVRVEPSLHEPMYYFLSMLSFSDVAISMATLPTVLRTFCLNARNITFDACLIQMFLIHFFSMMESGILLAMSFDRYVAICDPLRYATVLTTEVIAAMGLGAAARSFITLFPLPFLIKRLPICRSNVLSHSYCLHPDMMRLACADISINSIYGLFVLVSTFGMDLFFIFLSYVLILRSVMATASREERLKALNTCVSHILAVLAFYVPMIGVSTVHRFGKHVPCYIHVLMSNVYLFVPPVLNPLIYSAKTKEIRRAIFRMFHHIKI
Summary of the method: as §1

OR51J1 (Homo sapiens) = target: T3, OR51J1 (Homo sapiens) (UniProt Q9H342)
T3 sequence (whole entry): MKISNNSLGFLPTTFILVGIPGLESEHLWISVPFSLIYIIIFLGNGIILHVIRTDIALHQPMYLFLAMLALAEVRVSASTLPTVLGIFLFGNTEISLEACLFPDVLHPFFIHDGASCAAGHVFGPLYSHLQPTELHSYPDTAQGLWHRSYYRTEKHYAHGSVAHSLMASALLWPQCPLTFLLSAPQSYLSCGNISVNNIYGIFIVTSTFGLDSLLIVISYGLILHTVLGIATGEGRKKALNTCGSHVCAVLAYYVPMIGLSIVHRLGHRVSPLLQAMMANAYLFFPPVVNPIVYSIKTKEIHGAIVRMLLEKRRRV
Summary of the method: as §1

OR51M1 (Homo sapiens) = target: T4, OR51M1 (Homo sapiens) (UniProt Q9H341)
T4 sequence (whole entry): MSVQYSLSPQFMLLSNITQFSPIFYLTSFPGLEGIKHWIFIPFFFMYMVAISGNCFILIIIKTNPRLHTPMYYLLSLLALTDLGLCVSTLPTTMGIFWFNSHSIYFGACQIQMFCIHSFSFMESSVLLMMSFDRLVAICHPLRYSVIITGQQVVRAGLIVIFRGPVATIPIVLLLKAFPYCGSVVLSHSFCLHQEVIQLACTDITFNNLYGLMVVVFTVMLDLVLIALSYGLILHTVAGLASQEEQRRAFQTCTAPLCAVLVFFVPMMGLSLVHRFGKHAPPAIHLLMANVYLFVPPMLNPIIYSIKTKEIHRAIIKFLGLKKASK
Summary of the method: as §1

OR51Q1 (Homo sapiens) = target: T5, OR51Q1 (Homo sapiens) (UniProt Q8NH59)
T5 sequence (whole entry): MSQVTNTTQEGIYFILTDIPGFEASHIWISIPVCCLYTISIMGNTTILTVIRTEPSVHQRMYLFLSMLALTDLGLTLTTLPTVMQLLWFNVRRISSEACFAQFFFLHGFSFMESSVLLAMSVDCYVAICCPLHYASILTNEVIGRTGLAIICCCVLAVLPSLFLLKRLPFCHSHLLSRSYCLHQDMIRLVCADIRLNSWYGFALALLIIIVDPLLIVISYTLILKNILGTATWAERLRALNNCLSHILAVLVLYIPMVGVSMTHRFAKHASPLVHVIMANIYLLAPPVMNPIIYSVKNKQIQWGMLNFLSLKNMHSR
Summary of the method: as §1

OR51S1 (Homo sapiens) = target: T6, OR51S1 (Homo sapiens) (UniProt Q8NGJ8)
T6 sequence (whole entry): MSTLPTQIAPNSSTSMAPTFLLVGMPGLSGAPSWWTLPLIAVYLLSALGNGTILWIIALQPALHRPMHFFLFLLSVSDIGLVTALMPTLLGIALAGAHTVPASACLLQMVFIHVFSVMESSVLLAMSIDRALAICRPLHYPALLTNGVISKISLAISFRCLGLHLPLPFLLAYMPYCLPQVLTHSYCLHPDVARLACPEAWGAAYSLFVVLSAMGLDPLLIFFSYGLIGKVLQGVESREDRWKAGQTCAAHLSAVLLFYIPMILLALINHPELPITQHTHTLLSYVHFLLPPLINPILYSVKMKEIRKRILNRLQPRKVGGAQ
Summary of the method: as §1

OR51T1 (Homo sapiens) = target: T7, OR51T1 (Homo sapiens) (UniProt Q8NGJ9)
T7 sequence (whole entry): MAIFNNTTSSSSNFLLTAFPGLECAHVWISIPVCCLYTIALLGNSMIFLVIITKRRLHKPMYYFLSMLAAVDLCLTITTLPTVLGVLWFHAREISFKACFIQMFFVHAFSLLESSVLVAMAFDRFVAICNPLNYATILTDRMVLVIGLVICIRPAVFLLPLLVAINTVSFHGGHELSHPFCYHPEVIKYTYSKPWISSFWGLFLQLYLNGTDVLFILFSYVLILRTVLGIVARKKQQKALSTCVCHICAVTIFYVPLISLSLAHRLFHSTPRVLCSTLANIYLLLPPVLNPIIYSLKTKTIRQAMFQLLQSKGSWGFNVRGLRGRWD
Summary of the method: as §1

OR51V1 (Homo sapiens) = target: T8, OR51V1 (Homo sapiens) (UniProt Q9H2C8)
T8 sequence (whole entry): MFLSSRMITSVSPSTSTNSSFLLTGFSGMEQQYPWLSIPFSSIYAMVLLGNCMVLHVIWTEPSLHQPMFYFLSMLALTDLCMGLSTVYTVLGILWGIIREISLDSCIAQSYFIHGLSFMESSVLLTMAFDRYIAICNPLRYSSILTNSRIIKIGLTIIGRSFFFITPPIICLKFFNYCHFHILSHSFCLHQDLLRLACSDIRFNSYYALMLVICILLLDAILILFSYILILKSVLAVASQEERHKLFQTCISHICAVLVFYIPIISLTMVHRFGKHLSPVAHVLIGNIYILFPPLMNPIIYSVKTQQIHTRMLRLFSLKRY
Summary of the method: as §1

OR52A1 (Homo sapiens) = target: T9, OR52A1 (Homo sapiens) (UniProt Q9UKL2)
T9 sequence (whole entry): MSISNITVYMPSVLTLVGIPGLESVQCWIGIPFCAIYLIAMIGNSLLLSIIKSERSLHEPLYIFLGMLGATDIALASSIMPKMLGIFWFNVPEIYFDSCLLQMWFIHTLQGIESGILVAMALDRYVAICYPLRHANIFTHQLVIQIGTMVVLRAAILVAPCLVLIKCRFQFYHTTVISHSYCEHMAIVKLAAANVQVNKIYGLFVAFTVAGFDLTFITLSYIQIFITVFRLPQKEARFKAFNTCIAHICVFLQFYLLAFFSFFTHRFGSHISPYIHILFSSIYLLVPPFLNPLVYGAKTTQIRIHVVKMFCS
Summary of the method: as §1

OR52A4P (Homo sapiens) = target: T10, OR52A4P (Homo sapiens) (UniProt A6NMU1)
T10 sequence (whole entry): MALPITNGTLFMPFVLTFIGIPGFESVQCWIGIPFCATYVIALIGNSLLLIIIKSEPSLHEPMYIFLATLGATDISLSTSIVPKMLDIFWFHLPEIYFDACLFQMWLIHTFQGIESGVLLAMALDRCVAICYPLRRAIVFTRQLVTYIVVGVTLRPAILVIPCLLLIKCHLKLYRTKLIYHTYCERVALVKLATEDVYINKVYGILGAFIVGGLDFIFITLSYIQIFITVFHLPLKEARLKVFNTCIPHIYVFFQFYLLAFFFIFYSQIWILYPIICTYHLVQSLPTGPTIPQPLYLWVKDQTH
Summary of the method: as §1

OR52A5 (Homo sapiens) = target: T11, OR52A5 (Homo sapiens) (UniProt Q9H2C5)
T11 sequence (whole entry): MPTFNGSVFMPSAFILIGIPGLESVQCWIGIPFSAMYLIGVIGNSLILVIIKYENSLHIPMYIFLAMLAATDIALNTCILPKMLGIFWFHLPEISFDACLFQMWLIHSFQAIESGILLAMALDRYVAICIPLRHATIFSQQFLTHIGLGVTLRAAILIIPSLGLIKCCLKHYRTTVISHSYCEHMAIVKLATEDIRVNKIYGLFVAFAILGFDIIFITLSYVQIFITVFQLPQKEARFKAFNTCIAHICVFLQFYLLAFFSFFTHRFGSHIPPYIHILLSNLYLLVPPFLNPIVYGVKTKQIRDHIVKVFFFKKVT
Summary of the method: as §1

OR52B2 (Homo sapiens) = target: T12, OR52B2 (Homo sapiens) (UniProt Q96RD2)
T12 sequence (whole entry): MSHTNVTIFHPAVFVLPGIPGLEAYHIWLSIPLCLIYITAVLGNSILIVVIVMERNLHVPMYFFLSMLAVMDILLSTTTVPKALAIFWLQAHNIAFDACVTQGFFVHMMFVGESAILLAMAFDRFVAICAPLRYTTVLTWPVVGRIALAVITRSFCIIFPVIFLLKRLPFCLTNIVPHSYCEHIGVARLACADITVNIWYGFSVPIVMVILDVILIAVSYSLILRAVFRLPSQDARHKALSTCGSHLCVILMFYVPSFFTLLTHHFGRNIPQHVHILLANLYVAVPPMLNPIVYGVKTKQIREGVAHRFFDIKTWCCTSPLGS
Summary of the method: as §1

OR52B4 (Homo sapiens) = target: T13, OR52B4 (Homo sapiens) (UniProt Q8NGK2)
T13 sequence (whole entry): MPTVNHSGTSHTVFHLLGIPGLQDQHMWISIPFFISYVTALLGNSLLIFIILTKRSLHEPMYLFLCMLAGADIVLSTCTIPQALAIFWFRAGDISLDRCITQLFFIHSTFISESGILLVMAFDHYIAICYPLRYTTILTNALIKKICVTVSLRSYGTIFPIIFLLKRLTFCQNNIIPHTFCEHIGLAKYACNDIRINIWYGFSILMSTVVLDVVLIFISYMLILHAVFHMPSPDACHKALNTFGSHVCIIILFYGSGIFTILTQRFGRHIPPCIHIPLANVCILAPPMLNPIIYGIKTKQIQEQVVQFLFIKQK
Summary of the method: as §1

OR52B6 (Homo sapiens) = target: T14, OR52B6 (Homo sapiens) (UniProt Q8NGF0)
T14 sequence (whole entry): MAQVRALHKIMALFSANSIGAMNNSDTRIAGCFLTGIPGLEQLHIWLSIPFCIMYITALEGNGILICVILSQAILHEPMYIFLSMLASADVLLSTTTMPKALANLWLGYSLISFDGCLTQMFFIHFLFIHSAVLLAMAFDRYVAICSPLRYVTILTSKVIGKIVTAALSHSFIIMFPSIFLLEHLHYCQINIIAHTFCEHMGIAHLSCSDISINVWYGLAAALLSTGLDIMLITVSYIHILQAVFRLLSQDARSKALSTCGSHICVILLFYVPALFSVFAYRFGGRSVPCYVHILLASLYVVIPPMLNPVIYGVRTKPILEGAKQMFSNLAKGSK
Summary of the method: as §1

OR52D1 (Homo sapiens) = target: T15, OR52D1 (Homo sapiens) (UniProt Q9H346)
T15 sequence (whole entry): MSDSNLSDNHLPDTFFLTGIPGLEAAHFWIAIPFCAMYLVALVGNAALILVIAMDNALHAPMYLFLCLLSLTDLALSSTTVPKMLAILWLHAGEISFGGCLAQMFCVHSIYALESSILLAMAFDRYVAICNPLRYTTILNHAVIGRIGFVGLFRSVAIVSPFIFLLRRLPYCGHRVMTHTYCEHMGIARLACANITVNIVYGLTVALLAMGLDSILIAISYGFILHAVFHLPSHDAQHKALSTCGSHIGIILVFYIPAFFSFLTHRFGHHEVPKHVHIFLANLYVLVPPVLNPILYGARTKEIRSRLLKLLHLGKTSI
Summary of the method: as §1

OR52E2 (Homo sapiens) = OR52E2 (Homo sapiens) (UniProt Q8NGJ4)
Summary of the method: as §1

OR52E4 (Homo sapiens) = OR52E4 (Homo sapiens) (UniProt Q8NGH9)
Summary of the method: as §1

OR52E5 (Homo sapiens) = OR52E5 (Homo sapiens) (UniProt Q8NH55)
Summary of the method: as §1

OR52E6 (Homo sapiens) = OR52E6 (Homo sapiens) (UniProt Q96RD3)
Summary of the method: as §1

OR52E1 (Homo sapiens) = OR52E1 (Homo sapiens) (UniProt Q8NGJ3)
Summary of the method: as §1

Measured: odorant receptor agonist call;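 further: active if original authors judged signal statistically different from baseline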

Chain of OR52E2 (Homo sapiens) (Q8NGJ4 whole entry): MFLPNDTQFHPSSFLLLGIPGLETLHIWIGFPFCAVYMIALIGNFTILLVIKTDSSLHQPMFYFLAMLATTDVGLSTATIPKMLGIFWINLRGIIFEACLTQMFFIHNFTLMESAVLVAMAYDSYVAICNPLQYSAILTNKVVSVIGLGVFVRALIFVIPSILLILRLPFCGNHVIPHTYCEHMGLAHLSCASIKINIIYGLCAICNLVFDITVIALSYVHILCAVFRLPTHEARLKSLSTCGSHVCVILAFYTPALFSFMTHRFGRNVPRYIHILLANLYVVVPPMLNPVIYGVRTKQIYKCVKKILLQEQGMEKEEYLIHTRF
Chain of OR52E6 (Homo sapiens) (Q96RD3 whole entry): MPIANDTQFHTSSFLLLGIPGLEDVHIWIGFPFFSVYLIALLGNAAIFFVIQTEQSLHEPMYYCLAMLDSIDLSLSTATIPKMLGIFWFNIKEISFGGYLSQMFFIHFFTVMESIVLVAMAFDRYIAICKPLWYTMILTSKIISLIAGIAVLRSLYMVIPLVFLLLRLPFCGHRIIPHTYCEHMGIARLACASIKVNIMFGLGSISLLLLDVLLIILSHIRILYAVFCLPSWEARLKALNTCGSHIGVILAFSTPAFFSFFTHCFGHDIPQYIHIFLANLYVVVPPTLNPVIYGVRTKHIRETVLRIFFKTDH
Chain of OR52E4 (Homo sapiens) (Q8NGH9 whole entry): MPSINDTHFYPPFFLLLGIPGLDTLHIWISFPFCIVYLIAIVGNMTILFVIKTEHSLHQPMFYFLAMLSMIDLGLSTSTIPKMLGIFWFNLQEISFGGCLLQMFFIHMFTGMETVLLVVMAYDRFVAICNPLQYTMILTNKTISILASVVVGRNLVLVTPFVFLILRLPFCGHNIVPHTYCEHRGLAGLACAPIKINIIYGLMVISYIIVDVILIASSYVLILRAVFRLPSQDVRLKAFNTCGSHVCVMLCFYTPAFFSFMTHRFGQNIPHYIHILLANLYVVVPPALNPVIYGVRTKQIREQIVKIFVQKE
Chain of OR52E1 (Homo sapiens) (Q8NGJ3 whole entry): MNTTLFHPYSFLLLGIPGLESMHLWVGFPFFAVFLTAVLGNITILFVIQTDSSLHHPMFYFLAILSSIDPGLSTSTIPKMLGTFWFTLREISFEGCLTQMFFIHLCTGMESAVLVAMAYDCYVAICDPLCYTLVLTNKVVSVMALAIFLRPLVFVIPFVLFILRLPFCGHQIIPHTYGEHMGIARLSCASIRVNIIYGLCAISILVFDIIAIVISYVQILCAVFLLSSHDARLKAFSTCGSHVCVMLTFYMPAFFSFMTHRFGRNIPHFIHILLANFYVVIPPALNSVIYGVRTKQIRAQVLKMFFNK
Chain of OR52E5 (Homo sapiens) (Q8NH55 whole entry): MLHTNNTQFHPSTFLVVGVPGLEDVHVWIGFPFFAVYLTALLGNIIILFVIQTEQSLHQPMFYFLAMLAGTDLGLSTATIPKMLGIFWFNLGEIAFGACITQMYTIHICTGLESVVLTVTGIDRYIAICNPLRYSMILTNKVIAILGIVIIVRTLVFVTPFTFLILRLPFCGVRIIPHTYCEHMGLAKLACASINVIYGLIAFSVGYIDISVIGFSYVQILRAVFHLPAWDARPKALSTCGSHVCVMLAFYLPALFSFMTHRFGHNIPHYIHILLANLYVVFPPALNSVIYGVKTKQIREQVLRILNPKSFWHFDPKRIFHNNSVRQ

CCCCCCCCS
inactive: OR51L1 (Homo sapiens)

CCCCCC(=O)C(C)C(C)=O (stereo not given)
inactive: OR51I2 (Homo sapiens) | OR51J1 (Homo sapiens) | OR51L1 (Homo sapiens) | OR51M1 (Homo sapiens) | OR51Q1 (Homo sapiens) | OR51S1 (Homo sapiens) | OR51T1 (Homo sapiens) | OR51V1 (Homo sapiens) | OR52A1 (Homo sapiens) | OR52A4P (Homo sapiens) | OR52A5 (Homo sapiens) | OR52B2 (Homo sapiens) | OR52B4 (Homo sapiens) | OR52B6 (Homo sapiens) | OR52D1 (Homo sapiens) | OR52E2 (Homo sapiens) | OR52E4 (Homo sapiens) | OR52E5 (Homo sapiens) | OR52E6 (Homo sapiens)

CCCCC(C)=O
inactive: OR51L1 (Homo sapiens)

CCCCCOC(=O)CCCCC
inactive: OR51L1 (Homo sapiens)

CC1=C(O)C(=O)OC1C (stereo not given)
inactive: OR51I2 (Homo sapiens) | OR51J1 (Homo sapiens) | OR51L1 (Homo sapiens) | OR51M1 (Homo sapiens) | OR51Q1 (Homo sapiens) | OR51S1 (Homo sapiens) | OR51V1 (Homo sapiens) | OR52A1 (Homo sapiens) | OR52A5 (Homo sapiens) | OR52B2 (Homo sapiens) | OR52B4 (Homo sapiens) | OR52B6 (Homo sapiens) | OR52D1 (Homo sapiens) | OR52E1 (Homo sapiens) | OR52E2 (Homo sapiens) | OR52E4 (Homo sapiens) | OR52E6 (Homo sapiens)

O=C1CCOc2ccccc21
inactive: OR51L1 (Homo sapiens)

— the M2OR odorant receptor database
